# ERp5 inh: inhibitors of ERp5-driven insulin aggregation, primary screen, biochemical, turbidity, absorbance 650 nm, single point. Protein disulfide-isomerase A6 (Homo sapiens), Q15084. 90 min. inhibition, % at 9.99 µM. hit rate 0.05% among 350,000. AID 651711, 2012;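 active means mean replicate inhibition above about 25%, with every replicate also reaching it, limit read from the data, passing the limit was not always enough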
# INS-1E GSIS act: GLuc luminescence reporter in INS-1E cells, primary screen for activators of glucose-dependent secretion of insulin; hit rate 0.61% among 370,000; activation, % at 16.6 µM; INS-1E GLuc reporter insulin secretion, 2-3 h; AID 743287, 2014;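 active means lowest replicate activation of at least 40%, so every replicate reaches that level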;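 further: 0% = median of neutral control wells and 100% = median of IBMX positive control wells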
# PDI inh: inhibitors of human PDI, primary screen, biochemical, turbidity, single point, plate reader. PDI insulin aggregation turbidity, A650, 90 min. inhibition, % at 10 µM. hit rate 0.052% among 350,000. Protein disulfide-isomerase (Homo sapiens), P07237;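 active means mean inhibition across replicates of 30% or more, whatever share of single replicates reach that level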
# Target sequence (P07237 whole entry, looked up): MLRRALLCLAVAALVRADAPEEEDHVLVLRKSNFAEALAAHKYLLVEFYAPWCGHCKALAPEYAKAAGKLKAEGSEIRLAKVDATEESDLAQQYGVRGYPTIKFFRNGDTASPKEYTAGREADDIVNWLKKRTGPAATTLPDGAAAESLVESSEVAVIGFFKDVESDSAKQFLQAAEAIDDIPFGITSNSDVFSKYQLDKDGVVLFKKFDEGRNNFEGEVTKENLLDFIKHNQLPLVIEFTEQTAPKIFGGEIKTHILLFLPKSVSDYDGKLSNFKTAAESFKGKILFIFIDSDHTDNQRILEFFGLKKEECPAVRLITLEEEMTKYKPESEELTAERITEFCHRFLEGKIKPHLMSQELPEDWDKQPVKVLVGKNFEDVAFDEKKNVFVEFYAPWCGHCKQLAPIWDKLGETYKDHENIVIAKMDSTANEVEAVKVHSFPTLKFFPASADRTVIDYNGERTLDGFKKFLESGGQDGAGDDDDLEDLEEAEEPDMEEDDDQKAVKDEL
# SIRT5 block: SIRT5 desuccinylase inhibitors, primary screen, biochemical, fluorescence imaging, single point, set 5; NAD-dependent protein deacylase sirtuin-5, mitochondrial (Homo sapiens), Q9NXA8; Purified SirT5, succinyl-peptide AMC, trypsin-coupled fluorescence; inhibition, % at 15 µM; hit rate 1.1% among 330,000; in the data active means inhibition above about 15%
# S100A4 MyoIIA: inhibitors of S100A4-myosin IIA peptide binding, primary screen, biochemical, fluorescence polarization, TAMRA-MyoIIA peptide. Protein S100-A4 (Homo sapiens), P26447. inhibition, % at 10.7 µM. hit rate 0.14% among 360,000. AID 652163, 2013;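 active means mean inhibition of at least 70% across replicates, with every replicate also reaching that level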
# Target sequence (P26447 whole entry, looked up): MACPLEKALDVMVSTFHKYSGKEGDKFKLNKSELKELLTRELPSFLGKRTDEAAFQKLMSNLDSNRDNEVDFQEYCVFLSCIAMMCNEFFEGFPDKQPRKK
#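 Material: S100A4 monomer protein | Medium: HEPES pH 7.2 with CaCl2, KCl, NaCl, DTT, Triton | Reagent: Labelled myosin peptide probe, 5 nM | Doses: One dose per compound | Times: 5 min incubation before reading | Benchmarks: Neutral control DMSO, positive control TFP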
# * = called active by the depositor; nt = no result given. Most compounds without a hit are left out; they make up all but 1.5% or so of the library.
SMILES,ERp5 inh,INS-1E GSIS act,PDI inh,SIRT5 block,S100A4 MyoIIA
COc1cc2c(cc1OC)C(c1cccc(Br)c1)NC(=O)C2 (stereo not drawn),1.5,11.6,22.0,-1.4,1.5
CSc1ccc(C=NNc2ccc(S(=O)(=O)Nc3ccccc3C(=O)O)cc2[N+](=O)[O-])cc1,2.0,-10.5,11.0,0.7,-4.6
Cc1ccc(S(=O)(=O)N(C)C[C@H]2OCCCC[C@@H](C)Oc3ccc(NS(=O)(=O)c4c(C)noc4C)cc3C(=O)N([C@@H](C)CO)C[C@@H]2C)cc1,0.6,-10.5,nt,16.8*,-21.7
N#Cc1cccc(Oc2ccc(-c3cnc4ccccc4n3)cc2)c1C#N,nt,87.2*,-1.2,nt,nt
COc1cccc(NC(=O)N[C@@H]2CC[C@H](CC(=O)Nc3ccc(-c4ccccc4)cc3)O[C@@H]2CO)c1,-3.8,-15.5,nt,3.3,-5.3
C=C(C)CNC(=O)CCc1nnc(Cc2cccc(C(F)(F)F)c2)o1,-1.5,-7.7,-7.8,-3.6,-2.8
Cc1ccc(SCC(=O)NC2CC2)cc1,4.9,7.4,-3.3,-1.9,2.6
COc1ccc(CN(C)C(C)C(=O)Nc2ccc(S(=O)(=O)N3CCOCC3)cc2)c(OC)c1 (stereo not drawn),2.9,10.1,-0.2,17.1*,-3.2
C[C@H](CO)N1C[C@H](C)[C@H](CN(C)C)Oc2ncc(-c3ccccc3F)cc2C1=O,0.8,13.2,nt,17.2*,2.0
CCCC(=O)Nc1ccc2c(c1)C(=O)N(C)C[C@@H](OC)[C@@H](C)CN(CC1CCCC1)[C@@H](C)CO2,-8.1,-2.0,nt,-1.4,-1.7
O=C(C[C@H]1CC[C@H](NC(=O)CN2CCOCC2)[C@@H](CO)O1)NCCc1ccncc1,-2.1,10.9,nt,-1.2,-16.6
C[C@H](CO)N1C[C@H](C)[C@H](CN(C)S(C)(=O)=O)Oc2ccc(NS(=O)(=O)c3ccc(Cl)cc3)cc2CC1=O,-12.0,8.8,nt,-2.9,10.9
O=C(C1CCOCC1)N1CC2(C1)[C@H](c1ccccc1)[C@@H](CO)N2CCC(F)(F)F,-1.8,8.9,nt,0.6,1.3
COc1ccc(OC(=O)Cc2cccc3ccccc23)cc1,0.5,nt,2.6,15.4*,13.9
CC(=O)N1CC(=O)N2[C@@H](CO)[C@H](c3ccc(-c4ccc(C(=O)N(C)C)cc4)cc3)[C@@H]2C1,-5.6,4.8,nt,22.7*,2.0
O=C(OCCC12CC3CC(CC(C3)C1)C2)c1ccc(NCc2cc(O)ccc2O)cc1,-3.5,48.7,-10.2,-2.2,-2.0
CN1CCCC(OC(=O)c2ccc(C#N)cc2)C1 (stereo not drawn),2.1,57.4*,-2.4,-6.3,2.7
CCC(=O)c1ccc(O)c(OC)c1,-3.3,2.4,nt,-1.3,-7.8
C[C@H](CO)N1C[C@H](C)[C@H](CN(C)Cc2ccc(C(=O)O)cc2)Oc2ccc(NS(=O)(=O)c3ccc(Cl)cc3)cc2C1=O,-3.7,15.9,nt,-1.7,-2.8
C[C@H](CO)N1C[C@H](C)[C@@H](CN(C)S(=O)(=O)c2cn(C)cn2)Oc2ccc(NC(=O)Nc3ccc(C(F)(F)F)cc3)cc2C1=O,-4.2,4.7,nt,5.5,13.5
COc1cc(-c2oc3cc(O)cc(O)c3c(=O)c2O[C@@H]2O[C@H](COC3O[C@@H](C)[C@H](O)[C@@H](O)[C@H]3O)[C@@H](O)[C@H](O)[C@H]2O)ccc1O (stereo partly drawn),-2.0,-1.2,55.6*,nt,1.4
Cc1noc(C)c1S(=O)(=O)Nc1ccc2c(c1)C(=O)N([C@H](C)CO)C[C@@H](C)[C@@H](CN(C)C(=O)CCCN(C)C)OCCCC[C@H](C)O2,nt,20.1,nt,nt,nt
COc1cc(CCCN2C(=S)NC[C@H]2Cc2ccc(O)cc2)cc(OC)c1OC,-3.3,3.2,23.2,31.7*,2.1
COC(=O)c1cn(C(=O)c2ccccc2Cl)c2ccccc12,11.3,-2.4,-10.9,26.0*,3.2
C[C@@H]1CN([C@H](C)CO)C(=O)Cc2cc(NS(=O)(=O)c3ccc(Cl)cc3)ccc2O[C@@H]1CN(C)Cc1ccc(C(F)(F)F)cc1,2.9,-17.6,nt,-3.3,23.4
SMILES,ERp5 inh,INS-1E GSIS act,PDI inh,SIRT5 block,S100A4 MyoIIA
C[C@@H]1CCCCO[C@H](CN(C)S(=O)(=O)c2ccc(Cl)cc2)[C@@H](C)CN([C@H](C)CO)C(=O)c2cc(NC(=O)C3CCCCC3)ccc2O1,-3.0,-29.8,nt,0.3,-21.4
C[C@@H]1CN([C@H](C)CO)C(=O)c2cc(NC(=O)Cc3ccccc3)ccc2O[C@@H](C)CCCCO[C@@H]1CN(C)S(=O)(=O)c1cccs1,nt,-5.8,nt,nt,nt
C[C@H]1CN([C@@H](C)CO)C(=O)Cc2cc(NS(=O)(=O)c3ccc(F)cc3)ccc2O[C@@H]1CN(C)Cc1ccc(C(F)(F)F)cc1,2.1,-10.7,nt,20.4*,17.4
O=c1c(C=Nc2ccc(Oc3ccccc3)cc2)c[nH]n1-c1cccc(Cl)n1,nt,106.6*,-5.2,nt,nt
CN(Cc1ccccc1)S(=O)(=O)c1cccc(C(=O)O)c1,-1.0,1.8,-1.9,31.0*,10.5
Cc1ccc(S(=O)(=O)CCC(=O)c2ccc(F)cc2)cc1,6.6,31.2,-6.6,-1.4,-5.7
COc1cc2c(cc1OC)C(c1ccc(C)cc1)NC(=O)C2 (stereo not drawn),2.1,nt,3.1,-6.9,1.1
O=C(Nc1ccccc1)N1CCCCN2[C@H](CO)[C@H](c3ccc(C#Cc4ccccn4)cc3)[C@H]2C1,4.8,-10.2,nt,1.1,90.7*
C/C=C/c1ccc([C@H]2[C@@H](CO)N3C(=O)CN(S(=O)(=O)c4ccccc4)C[C@@H]23)cc1,-3.0,-18.6,nt,-1.1,-14.3
CCCNC(=O)N(C)C[C@H]1Oc2cc(C#CC(C)C)ccc2S(=O)(=O)N([C@H](C)CO)C[C@@H]1C,17.9,-11.4,nt,18.6*,-44.3
CC(C)(C)Nc1nc(SCc2ccccc2)nc(N2CCOCC2)n1,nt,nt,1.6,nt,nt
CC(=O)Oc1ccc(Cl)cc1/C=C/c1ccc2ccccc2n1,nt,52.7*,0.1,nt,nt
C[C@@H]1CC2=C(C(=O)OC(C)(C)O2)[C@H](c2ccc(Cl)cc2)O1,-12.1,52.5*,nt,-6.6,-1.2
CC(C)c1ccc(NC2CCCN(C(=O)CC3CCCC3)C2)cc1 (stereo not drawn),5.5,-25.5,0.0,34.3*,-1.9
C[C@@H]1CN([C@H](C)CO)C(=O)c2cc(NC(=O)NC3CCCCC3)ccc2O[C@@H](C)CCCCO[C@@H]1CN(C)Cc1ccc(C(=O)O)cc1,-1.4,-6.3,nt,-4.1,3.2
CCNC(=O)Nc1ccc2c(c1)C(=O)N(C)[C@H]1CC[C@@H](CC(=O)Nc3ccccc3)O[C@H]1CO2,0.3,4.2,nt,-3.4,11.0
Cc1cc(/C=C2/NC(=O)N(Cc3ccccc3F)C2=O)c(C)n1C(C)C,2.1,-1.0,-2.2,112.2*,-5.2
Cc1cnc(C(=O)OCC(=O)c2ccc(-c3ccccc3)cc2)cn1,2.3,6.8,5.3,2.5,0.2
C[C@@H]1CCCCO[C@H](CN(C)Cc2ccc(C(F)(F)F)cc2)[C@H](C)CN([C@@H](C)CO)C(=O)c2cc(NS(=O)(=O)c3ccc(F)cc3)ccc2O1,-3.8,-9.0,nt,-0.5,10.9

# High-throughput results as filed in PubChem BioAssay.
